Test results taken from ChEMBL document CHEMBL5096186, “Design, Synthesis, and Biological Evaluation of Novel Pyrimido[4,5-b]indole Derivatives Against Gram-Negative Multidrug-Resistant Pathogens” (J Med Chem, 2021).
Values after ≈ are worked out from the molar mass of the structure shown.

Assays:
Staphylococcus aureus [1] = test: Antibacterial activity against methicillin-resistant Staphylococcus aureus strains 15 1 to 4 assessed as reduction in bacterial growth incubated for 18 to 20 hrs by CLSI based microdilution method; type: functional; conditions: time 18-20 hrs
How it was run: (§1)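 Broth microdilution per CLSI. Compounds dissolved in DMSO (levofloxacin and meropenem in water) as 64 μg/mL stock, then serial twofold dilutions in broth giving 64 to 0.008 μg/mL. […] Clinical isolates tested as several strains per group; racemic GP-1 served as positive control; values given as MIC ranges.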

Staphylococcus aureus [2] = test: Antibacterial activity against methicillin-sensitive Staphylococcus aureus strains 15 1 to 4 assessed as reduction in bacterial growth incubated for 18 to 20 hrs by CLSI based microdilution method; type: functional; conditions: time 18-20 hrs; how it was run: as §1
[3] = tested on: Staphylococcus epidermidis; test: Antibacterial activity against methicillin-resistant Staphylococcus epidermidis strains 15 1 to 4 assessed as reduction in bacterial growth incubated for 18 to 20 hrs by CLSI based microdilution method; type: functional; conditions: time 18-20 hrs; how it was run: as §1
[4] = tested on: Staphylococcus epidermidis; test: Antibacterial activity against methicillin-sensitive Staphylococcus epidermidis strains 15 1 to 4 assessed as reduction in bacterial growth incubated for 18 to 20 hrs by CLSI based microdilution method; type: functional; conditions: time 18-20 hrs; how it was run: as §1
Escherichia coli [5] = test: Antibacterial activity against ESBL-producing Escherichia coli ATCC 35218 strains 15 1 to 3 assessed as reduction in bacterial growth incubated for 18 to 20 hrs by CLSI based microdilution method; type: functional; conditions: time 18-20 hrs
How it was run: (§2)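 CLSI broth microdilution. Compounds in DMSO (levofloxacin and meropenem in water), serial twofold dilutions in broth, 64 to 0.008 μg/mL. […] Results reported as MIC ranges across strains.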

Escherichia coli [6] = test: Antibacterial activity against Escherichia coli ATCC 35218 strains 15 1 to 3 assessed as reduction in bacterial growth incubated for 18 to 20 hrs by CLSI based microdilution method; type: functional; conditions: time 18-20 hrs; how it was run: as §2
Pseudomonas aeruginosa [7] = test: Antibacterial activity against multidrug resistant Pseudomonas aeruginosa strains 15 1 to 3 assessed as reduction in bacterial growth incubated for 18 to 20 hrs by CLSI based microdilution method; type: functional; conditions: time 18-20 hrs; how it was run: as §1
Escherichia coli [8] = test: Antibacterial activity against ESBL-producing multidrug resistant Escherichia coli assessed as reduction in bacterial growth incubated for 18 to 20 hrs by CLSI based microdilution method; type: functional; conditions: time 18-20 hrs; how it was run: as §1
Escherichia coli [9] = test: Antibacterial activity against multidrug resistant wild type Escherichia coli ATCC BAA-2340 assessed as reduction in bacterial growth incubated for 18 to 20 hrs by CLSI based microdilution method; type: functional; conditions: time 18-20 hrs; how it was run: as §1
Escherichia coli [10] = test: Antibacterial activity against multidrug resistant wild type Escherichia coli NCTC 13353 assessed as reduction in bacterial growth incubated for 18 to 20 hrs by CLSI based microdilution method; type: functional; conditions: time 18-20 hrs; how it was run: as §1
Klebsiella pneumoniae [11] = test: Antibacterial activity against KPC2-producing multidrug resistant Klebsiella pneumoniae assessed as reduction in bacterial growth incubated for 18 to 20 hrs by CLSI based microdilution method; type: functional; conditions: time 18-20 hrs; how it was run: as §1
Klebsiella pneumoniae [12] = test: Antibacterial activity agains wild type Klebsiella pneumoniae ATCC BAA-1705 assessed as reduction in bacterial growth incubated for 18 to 20 hrs by CLSI based microdilution method; type: functional; conditions: time 18-20 hrs; how it was run: as §2
Klebsiella pneumoniae [13] = test: Antibacterial activity agains wild type Klebsiella pneumoniae ATCC BAA-2470 assessed as reduction in bacterial growth incubated for 18 to 20 hrs by CLSI based microdilution method; type: functional; conditions: time 18-20 hrs; how it was run: as §1
Acinetobacter baumannii [14] = test: Antibacterial activity agains OXA23-producing multidrug resistant Acinetobacter baumannii assessed as reduction in bacterial growth incubated for 18 to 20 hrs by CLSI based microdilution method; type: functional; conditions: time 18-20 hrs; how it was run: as §1
Acinetobacter baumannii [15] = test: Antibacterial activity against wild type Acinetobacter baumannii NCTC 13304 assessed as reduction in bacterial growth incubated for 18 to 20 hrs by CLSI based microdilution method; type: functional; conditions: time 18-20 hrs; how it was run: as §1
Pseudomonas aeruginosa [16] = test: Antibacterial activity against IMP4-producing multidrug resistant Pseudomonas aeruginosa assessed as reduction in bacterial growth incubated for 18 to 20 hrs by CLSI based microdilution method; type: functional; conditions: time 18-20 hrs; how it was run: as §1
Pseudomonas aeruginosa [17] = test: Antibacterial activity against wild type Pseudomonas aeruginosa ATCC 27853 assessed as reduction in bacterial growth incubated for 18 to 20 hrs by CLSI based microdilution method; type: functional; conditions: time 18-20 hrs; how it was run: as §2
[18] = AUC (0 to infinity) in Sprague-Dawley rat at 4 mg/kg, iv measured upto 24 hrs by LC-MS/MS analysis; type: ADME, organism-based; set-up: time < 24 hrs, dose 4 mg/kg, route iv; conditions: in vivo
How it was run: (§3)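 Male Sprague-Dawley rats, n = 3 per group, single intravenous dose. For 4 mg/kg: 180–280 g rats, vehicle 5% DMSO + 5% EtOH + 40% PEG300 + 50% saline, blood from the retrobulbar vein at 0.05–24 h. For 5 and 20 mg/kg: 180–300 g rats, vehicle 5% DMSO + 5% solutol + 90% saline, sampled at 0.083–24 h. Plasma quantified by LC/MS/MS. Parameters from mean plasma concentration by noncompartmental analysis; values are mean ± standard deviation.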

[19] = Elimination half life in Sprague-Dawley rat at 4 mg/kg, iv measured upto 24 hrs by LC-MS/MS analysis; type: ADME, organism-based; conditions: in vivo, read-out: beta t1/2 (converted); how it was run: as §3
[20] = MRT in Sprague-Dawley rat at 4 mg/kg, iv measured upto 24 hrs by LC-MS/MS analysis; type: ADME, organism-based; conditions: in vivo; how it was run: as §3
[21] = Clearance in Sprague-Dawley rat at 4 mg/kg, iv measured upto 24 hrs by LC-MS/MS analysis; type: ADME, organism-based; conditions: in vivo; how it was run: as §3
[22] = Volume of distribution at the steady state in Sprague-Dawley rat at 4 mg/kg, iv measured upto 24 hrs by LC-MS/MS analysis; type: ADME, organism-based; conditions: in vivo, read-out: Vdss; how it was run: as §3
[23] = biological target: hERG (KCNH2) potassium channel (Homo sapiens, UniProt Q12809); test: Inhibition of hERG potassium channel assessed as maximum inhibition rate at 40 uM at -80 mV holding potential incubated for 120 seconds by whole cell-automated voltage clamp analysis assay relative to control; type: toxicity; conditions: time 120 sec
How it was run: (§4)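 Automated whole-cell patch clamp, holding potential −80 mV. Voltage protocol applied every 20 s. Baseline set with external solution containing 0.1% DMSO and stabilised 3 min. Compound applied until steady state, at least 3 min, then washout. Maximum tested concentration 40 μM, or 3 μM for cisapride as positive control.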

[24] = biological target: Voltage-gated inwardly rectifying potassium channel KCNH2 (Homo sapiens, UniProt Q12809); test: Inhibition of hERG potassium channel assessed as […] at -80 mV holding potential incubated for 120 seconds by whole cell-automated voltage clamp analysis assay; type: toxicity; how it was run: as §4
[25] = Metabolic stability in rat liver microsome assessed as elimination half life at 0.1 uM in presence of NADPH incubated upto 60 mins by LC-MS/MS analysis; type: ADME; conditions: liver microsomes, read-out: beta t1/2
How it was run: (§5)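 Compound at 0.1 μM final, in 0.01% DMSO with 0.005% BSA. Incubated with rat or human liver microsomes at 0.33 mg/mL in 0.1 M Tris-HCl, pH 7.4, with 5 mM MgCl₂ and 1 mM NADPH, at 37 °C. Samples at 0, 7, 17, 30 and 60 min quenched with cold methanol and analysed by LC-MS/MS. Half-life, Cl_int and MF% derived as previously described.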

[26] = Metabolic stability in human liver microsome assessed as elimination half life at 0.1 uM in presence of NADPH incubated upto 60 mins by LC-MS/MS analysis; type: ADME; conditions: liver microsomes, read-out: beta t1/2; how it was run: as §5
[27] = Metabolic stability in rat liver microsome assessed as intrinsic clearance at 0.1 uM in presence of NADPH incubated upto 60 mins by LC-MS/MS analysis; type: ADME; conditions: microsomes, 1 h; how it was run: as §5
[28] = Metabolic stability in human liver microsome assessed as intrinsic clearance at 0.1 uM in presence of NADPH incubated upto 60 mins by LC-MS/MS analysis; type: ADME; conditions: microsomes, 1 h; how it was run: as §5
[29] = Metabolic stability in rat liver microsome assessed as metabolic bioavailability at 0.1 uM in presence of NADPH incubated upto 60 mins by LC-MS/MS analysis; type: ADME; conditions: liver microsomes; how it was run: as §5
[30] = Metabolic stability in human liver microsome assessed as metabolic bioavailability at 0.1 uM in presence of NADPH incubated upto 60 mins by LC-MS/MS analysis; type: ADME; conditions: liver microsomes; how it was run: as §5

hERG (KCNH2) potassium channel, sequence (Q12809 whole entry): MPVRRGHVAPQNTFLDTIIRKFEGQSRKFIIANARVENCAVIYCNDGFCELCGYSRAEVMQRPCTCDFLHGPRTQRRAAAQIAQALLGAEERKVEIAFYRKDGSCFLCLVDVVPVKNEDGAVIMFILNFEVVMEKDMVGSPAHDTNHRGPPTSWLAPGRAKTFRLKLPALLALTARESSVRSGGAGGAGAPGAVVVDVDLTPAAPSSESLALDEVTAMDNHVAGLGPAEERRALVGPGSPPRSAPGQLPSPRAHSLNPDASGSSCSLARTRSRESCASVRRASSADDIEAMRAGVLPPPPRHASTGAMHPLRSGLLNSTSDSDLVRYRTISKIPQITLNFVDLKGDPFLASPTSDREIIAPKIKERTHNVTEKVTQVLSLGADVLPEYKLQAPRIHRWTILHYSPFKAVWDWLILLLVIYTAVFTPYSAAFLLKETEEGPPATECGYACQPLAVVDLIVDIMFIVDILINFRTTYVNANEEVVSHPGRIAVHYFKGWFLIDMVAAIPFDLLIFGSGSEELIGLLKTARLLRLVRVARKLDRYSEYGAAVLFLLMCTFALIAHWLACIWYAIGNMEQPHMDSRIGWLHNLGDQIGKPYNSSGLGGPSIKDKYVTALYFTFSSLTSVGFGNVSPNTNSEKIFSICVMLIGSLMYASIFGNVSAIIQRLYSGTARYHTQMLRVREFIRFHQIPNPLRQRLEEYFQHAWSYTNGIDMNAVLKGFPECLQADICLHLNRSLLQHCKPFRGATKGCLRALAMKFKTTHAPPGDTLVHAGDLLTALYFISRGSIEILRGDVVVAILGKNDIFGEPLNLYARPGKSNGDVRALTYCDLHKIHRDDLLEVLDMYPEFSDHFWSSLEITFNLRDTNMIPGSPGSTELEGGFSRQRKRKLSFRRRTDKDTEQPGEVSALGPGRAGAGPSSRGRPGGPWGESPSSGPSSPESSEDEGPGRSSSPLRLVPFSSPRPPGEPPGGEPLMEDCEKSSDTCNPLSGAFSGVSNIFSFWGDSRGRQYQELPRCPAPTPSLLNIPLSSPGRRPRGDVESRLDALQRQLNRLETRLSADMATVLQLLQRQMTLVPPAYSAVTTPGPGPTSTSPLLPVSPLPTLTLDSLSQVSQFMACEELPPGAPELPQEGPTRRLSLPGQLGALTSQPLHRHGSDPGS
Voltage-gated inwardly rectifying potassium channel KCNH2, sequence (Q12809 whole entry): as above

| Structure (SMILES) | MIC (Staphylococcus aureus [1]) | MIC (Staphylococcus aureus [2]) | MIC [3] | MIC [4] | MIC (Escherichia coli [5]) | MIC (Escherichia coli [6]) | MIC (Pseudomonas aeruginosa [7]) | other results |
| --- | --- | --- | --- | --- | --- | --- | --- | --- |
| CCC(CN)=C1CN(c2nc(N)nc3[nH]c4c(NC)cc(F)cc4c23)C1 | 4 µg/mL (≈ 11.3 µM) | > 4 µg/mL | 4 µg/mL (≈ 11.3 µM) | 2 µg/mL (≈ 5.63 µM) | 4 µg/mL (≈ 11.3 µM) | 2 µg/mL (≈ 5.63 µM) | ≥ 16 µg/mL | – |
| C[C@H]1COc2c(N3CCN(C)CC3)c(F)cc3c(=O)c(C(=O)O)cn1c23.C[C@H]1COc2c(N3CCN(C)CC3)c(F)cc3c(=O)c(C(=O)O)cn1c23.O [LEVOFLOXACIN] | 16 µg/mL | 0.25 µg/mL | > 4 µg/mL | 0.125 µg/mL | – | ≤ 0.03 µg/mL | 0.5 µg/mL | MIC (Escherichia coli [8]): 8 µg/mL; MIC (Escherichia coli [9]): 4 µg/mL; MIC (Escherichia coli [10]): 32 µg/mL; MIC (Klebsiella pneumoniae [11]): ≥ 32 µg/mL; MIC (Klebsiella pneumoniae [12]): 64 µg/mL; MIC (Klebsiella pneumoniae [13]): 16 µg/mL; MIC (Acinetobacter baumannii [14]): 4 µg/mL; MIC (Acinetobacter baumannii [15]): 4 µg/mL; MIC (Pseudomonas aeruginosa [16]): 4 µg/mL; MIC (Pseudomonas aeruginosa [17]): 2 µg/mL |
| CCC(CO)=C1CN(c2nc(Oc3cnc(C)nc3)nc3[nH]c4c(NC)cc(F)c(F)c4c23)C1 | – | < 0.03 µg/mL | – | < 0.03 µg/mL | 0.25 µg/mL (≈ 0.535 µM) | 32 µg/mL (≈ 68.5 µM) | > 8 µg/mL | AUC(0-inf) [18]: 517 ng·h/mL; half-life [19]: 6.5 h; MRT [20]: 8.3 h; clearance [21]: 141 mL/min/kg; Vd [22]: 68.4 L/kg |
| CCC(CN)=C1CN(c2nc(Sc3ccc(Br)cn3)nc3[nH]c4c(NC)cc(F)cc4c23)C1 | 0.5 µg/mL (≈ 0.946 µM) | 1 µg/mL (≈ 1.89 µM) | 0.25 µg/mL (≈ 0.473 µM) | 0.25 µg/mL (≈ 0.473 µM) | > 2 µg/mL | > 1 µg/mL | > 16 µg/mL | – |
| CCC(CN)=C1CN(c2nc(Oc3cnc(CO)nc3)nc3[nH]c4c(NC)cc(F)cc4c23)C1 | – | < 0.008 µg/mL | – | < 0.008 µg/mL | 0.5 µg/mL (≈ 1.08 µM) | 0.25 µg/mL (≈ 0.538 µM) | > 4 µg/mL | inhibition at 2 min, 40 µM [23]: 30.9%; IC50 [24]: > 40 µM; MIC (Escherichia coli [8]): 1 µg/mL (≈ 2.15 µM); MIC (Escherichia coli [9]): 1 µg/mL (≈ 2.15 µM); MIC (Escherichia coli [10]): 0.5 µg/mL (≈ 1.08 µM); MIC (Klebsiella pneumoniae [11]): 4 µg/mL (≈ 8.61 µM); MIC (Klebsiella pneumoniae [12]): 8 µg/mL (≈ 17.2 µM); MIC (Klebsiella pneumoniae [13]): 2 µg/mL (≈ 4.31 µM); MIC (Acinetobacter baumannii [14]): 1 µg/mL (≈ 2.15 µM); MIC (Acinetobacter baumannii [15]): 1 µg/mL (≈ 2.15 µM); MIC (Pseudomonas aeruginosa [16]): > 8 µg/mL; MIC (Pseudomonas aeruginosa [17]): 4 µg/mL (≈ 8.61 µM); half-life at 0.1 µM [25]: 0.198 h; half-life at 0.1 µM [26]: 0.963 h; CLH [27]: 176.4 mL/min/g; CLH [28]: 36.3 mL/min/g; Fh at 1 h, 0.1 µM [29]: 20.1%; Fh at 1 h, 0.1 µM [30]: 35% |
| CNc1cc(F)cc2c1[nH]c1nc(Oc3cnc(C)nc3)nc(N3CC(=CCN)C3)c12 | 0.5 µg/mL (≈ 1.19 µM) | 0.5 µg/mL (≈ 1.19 µM) | 0.25 µg/mL (≈ 0.595 µM) | 0.25 µg/mL (≈ 0.595 µM) | 8 µg/mL (≈ 19 µM) | 0.5 µg/mL (≈ 1.19 µM) | ≥ 16 µg/mL | – |
| CNc1cc(F)cc2c1[nH]c1nc(Oc3cnc(C)nc3)nc(N3CC(=C(F)CN)C3)c12 | 0.015 µg/mL (≈ 0.0342 µM) | 0.015 µg/mL (≈ 0.0342 µM) | 0.015 µg/mL (≈ 0.0342 µM) | 0.125 µg/mL (≈ 0.285 µM) | 0.25 µg/mL (≈ 0.57 µM) | 0.06 µg/mL (≈ 0.137 µM) | > 16 µg/mL | inhibition at 2 min, 40 µM [23]: 3.2%; IC50 [24]: > 40 µM |
